In the library only some 8.2% were active in any assay of this set; here they are far more common.
HePTP inh = inhibitors of human HePTP phosphatase, primary screen, biochemical, absorbance, leukemia target; Tyrosine-protein phosphatase non-receptor type 7 (Homo sapiens), P35236; recombinant HePTP phosphatase activity, OD absorbance; inhibition, % at 20 µM; 0.64% of 110,000 active; in the data active = inhibition above about 50%; inconclusive = no clear call, values can overlap the other calls
M1 antag = antagonists of rat M1 muscarinic receptor. Muscarinic acetylcholine receptor M1 (Rattus norvegicus), P08482. CHO-M1 cells, Fluo-4 calcium, ACh EC80 antagonist mode; active compounds read low. B-score at 10 µM. 3.4% of 64,000 active. AID 628, 2007;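 active = calcium fluorescence response, raw or row-and-column corrected B-score, differing from the plate sample mean either way at a set confidence level, mostly lower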
M1 ag = M1 muscarinic receptor agonists, primary screen, CHO-M1 cells, Fluo-4 calcium, agonist mode; B-score at 10 µM; Fluo-4 calcium fluorescence; active compounds read high; Muscarinic acetylcholine receptor M1; 3% of 64,000 active;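 active = fluorescence rise, raw or as B-score row- and column-corrected plate score, outside the 99.7% band of its plate's samples, either direction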
D1 allo mod = D1 CRE-luciferase signal change, two-sided – cell-based, HEK293 D1, dopamine EC30, D1 allosteric modulator project, primary screen; dopamine EC30 potentiation; actives deviate in either direction; B-score at 10 µM; 5.9% of 58,000 active; AID 641, 2007;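 active = luminescence count or its row- and column-corrected plate score outside the 99.7% band of the plate's sample wells, on either side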
SF1 activator = activators of human SF-1, primary screen, cell-based, CHO-K1, Gal4-SF-1 LBD, luciferase luminescence | Steroidogenic factor 1 (Homo sapiens), Q13285 | 1.9% of 65,000 active | CHO-K1 Gal4-SF-1 LBD luciferase reporter; % increase over DMSO SF-1-specific signal | AID 522, 2006 | activation, % at 10 µM;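 active = activation above the mean activation of all tested compounds plus 3 SD, cut at about 50% in these data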
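Material: Transient Gal4-SF-1 LBD reporter, CHO-K1 | Input: 4,000 cells/well | Dosing: One dose, 10 µM compound, 1% DMSO | Incubation: 20 h compound treatment, 37 °C | Detection: SteadyLite luciferase luminescence | Evaluation: Percent activation relative to DMSO median and mock-transfected background | Benchmarks: DMSO-treated SF-1-transfected cells as negative, DMSO-treated mock-transfected cells lacking SF-1 as background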
RORA act = activators of orphan receptor RORA, primary screen, cell-based, luminescence. activation, % at 10 µM. AID 560, 2006. 1.5% of 65,000 active. CHO-K1 Gal4-RORA LBD luciferase reporter; percent increase over mock-subtracted basal signal. Nuclear receptor ROR-alpha (Homo sapiens), P35398;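 active = activation above the mean of all tested compounds plus 3 SD, cut at about 49% in these data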
M1 agonist conf = rat M1 muscarinic receptor agonists, confirmation, CHO-M1 cells, Fluo-4 calcium, duplicate retest; 19% of 1,700 active; Fluo-4 calcium fluorescence, agonist mode; actives lie on both sides; shares compounds with M1 ag; fluorescence change (max-min) at 10 µM;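 active = fluorescence change differs from the solvent-only DMSO control mean at a set confidence level in both duplicate runs; inconclusive = differs from solvent-only control mean in just one of two runs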;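 also: an EC20 dose of acetylcholine follows compound addition during the same imaging run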
M4 ag counter = agonist activity at rat M4 receptor, confirmation, counter-screen for M1 allosteric modulator project, cell-based, agonist mode; shares compounds with M1 ag; fluorescence change (max-min) at 10 µM; CHO M4/Gqi5 cells, Fluo-4 calcium fluorescence; actives lie on both sides; AID 1741, 2009; 9% of 1,700 active;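 active = fluorescence change differing from the plate's solvent-only control wells at 99.7% confidence in both duplicates, whether higher or lower; inconclusive = differs from solvent controls in only one of two duplicates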
Target sequence (P08485 whole entry, looked up): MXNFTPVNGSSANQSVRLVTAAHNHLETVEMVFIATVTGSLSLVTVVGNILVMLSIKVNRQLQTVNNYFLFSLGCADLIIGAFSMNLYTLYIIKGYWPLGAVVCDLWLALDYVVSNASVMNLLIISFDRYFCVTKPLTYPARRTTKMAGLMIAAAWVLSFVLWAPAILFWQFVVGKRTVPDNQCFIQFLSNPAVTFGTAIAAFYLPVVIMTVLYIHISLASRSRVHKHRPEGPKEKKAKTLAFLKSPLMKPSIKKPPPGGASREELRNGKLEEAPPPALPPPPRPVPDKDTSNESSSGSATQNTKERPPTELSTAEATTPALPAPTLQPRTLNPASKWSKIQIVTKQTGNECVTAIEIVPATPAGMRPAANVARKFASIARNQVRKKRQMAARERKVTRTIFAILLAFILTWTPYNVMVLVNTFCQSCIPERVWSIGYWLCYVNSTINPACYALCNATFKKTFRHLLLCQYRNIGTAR
Each line names hits and unclear results; the compound was inactive in the other large screens (follow-up assays come after a bar, where shown).

COc1ccccc1N=c1oc2cc(O)ccc2cc1C(N)=O	M1 ag 7.6 | M1 agonist conf inactive | M4 ag counter inactive
O=S(=O)(NCCOCC(F)(F)C(F)F)c1ccc2oc3ccccc3c2c1	M1 ag 15 (no result: D1 allo mod) | M1 agonist conf -22 | M4 ag counter inactive
COc1ccccc1CNC(=O)c1cc2sccc2n1C	none
COc1ccccc1N1CCN(C(=O)CSc2nc(-c3ccco3)cc(C(F)(F)F)n2)CC1	M1 ag 7.53 | M1 agonist conf inactive | M4 ag counter inactive
CCOC(=O)c1nnn(-c2nonc2N)c1CN1CCc2ccccc2C1	M1 ag -2.7 | M1 agonist conf -27 | M4 ag counter inconclusive
Cc1cc2oc(C(=O)Nc3c(C)n(C)n(-c4ccccc4)c3=O)c(C)c2cc1C	none (no result: HePTP inh)
Nc1c(C(=O)C2CC2)sc2nc3c(cc12)CCCC3	none (no result: M1 antag, M1 ag, D1 allo mod, SF1 activator, RORA act)
COc1ccc(S(=O)(=O)C(C#N)c2nc3ccccc3nc2N2CCC(C)CC2)cc1 (stereo not drawn)	M1 ag 3.9 | M1 agonist conf inconclusive | M4 ag counter inactive
CN(CCCC(=O)Nc1ccncc1)S(=O)(=O)c1ccc(Cl)cc1	M1 ag 4.1 | M1 agonist conf inactive | M4 ag counter inactive
COc1ccccc1C(=O)Nc1cccc(-c2cn3ccsc3n2)c1	M1 ag 4.7 | M1 agonist conf inconclusive | M4 ag counter inactive
CCN(C(=O)COC(=O)c1cc(C)n(-c2ccc(F)cc2)c1C)C1CCS(=O)(=O)C1 (stereo not drawn)	none
CCC(=O)c1ccc(N2CCN(C(=O)Cc3ccccc3)CC2)c(F)c1	none
Cc1cc(C)nc(/N=C2\NC(=O)CC(C(=O)O)N2CCc2c[nH]c3ccccc23)n1 (stereo not drawn)	M1 ag 3.2 (no result: D1 allo mod) | M1 agonist conf inactive | M4 ag counter inactive
COCCCn1c(C(C)C)nc2oc3cc(OC)ccc3c(=O)c2c1=O	M1 ag 13 | M1 agonist conf inactive | M4 ag counter inactive
COc1cccc2cc(C(=O)N3CCc4ccccc4C3)c(=O)oc12	none
O=C(/C=C/c1ccc(Cl)cc1)Nc1ccc(O)c(-c2nc3ccccc3o2)c1	none (no result: M1 antag, M1 ag, D1 allo mod, SF1 activator, RORA act)
Cc1nc(C)c(-c2csc(NCc3ccco3)n2)s1	none
COc1cccc(OCCn2cc(C(=O)c3ccco3)c3ccccc32)c1	M1 ag 5 | M1 agonist conf inactive | M4 ag counter inactive
CCOc1ccc2nc(NCCNC(=O)CC)c(C#N)cc2c1	M1 ag 9.69 | M1 agonist conf 133 | M4 ag counter inactive
COc1ccccc1NC(=O)CN(Cc1ccco1)C(=O)c1ccc(-n2nc(C)cc2C)cc1	M1 ag 5.87 | M1 agonist conf inactive | M4 ag counter inconclusive
CC(C)(C)c1ccc(OCC(=O)Nc2cccc(NC(=O)c3cccc(Cl)c3)c2)cc1	none (no result: M1 antag, M1 ag, D1 allo mod, SF1 activator, RORA act)
CCN(CC)S(=O)(=O)c1ccc(NC(=O)c2ccccc2)cc1	none (no result: M1 antag, M1 ag, D1 allo mod, SF1 activator, RORA act)
COc1ccc(NC(=O)c2ccc(CN3CCc4ccccc4C3)cc2)c(OC)c1	none (no result: M1 antag, M1 ag, D1 allo mod, SF1 activator, RORA act)
Cc1nn(C)c(C)c1NC(=O)CCSc1nc(-c2ccco2)cc(C(F)(F)F)n1	M1 antag -3.74, M1 ag 34 | M1 agonist conf inactive | M4 ag counter inactive
c1ccc(-c2nc(-n3ccnc3)nc(-n3ccnc3)n2)cc1	M1 ag 7.86 | M1 agonist conf inactive | M4 ag counter inactive
O=C(NCC1CCCO1)C1CCN(C(=O)c2ccc(Cl)cc2)CC1 (stereo not drawn)	none
N=C1S/C(=C\c2ccc(-c3cccc([N+](=O)[O-])c3)o2)C(=O)N1c1ccc2c(c1)OCO2	none (no result: M1 antag, M1 ag, D1 allo mod, SF1 activator, RORA act)
CNc1ccccc1-n1ccc(-c2ccccc2)n1	M1 ag 3.61 | M1 agonist conf inactive | M4 ag counter inactive
O=C(NCC(=O)N(c1ccccc1)C(C(=O)NCC1CCCO1)c1ccccc1)c1ccco1 (stereo not drawn)	M1 ag 8.3 | M1 agonist conf inconclusive | M4 ag counter inactive
CCN(CC)c1ccc2cc(-c3nc4ccccc4n3C)c(=O)oc2c1	M1 ag 65.2 | M1 agonist conf 280 | M4 ag counter 400
CC(C)N(C(=O)CN(C#N)c1nc(N(C)C)nc(N(C)C)n1)c1ccccc1	M1 ag -3.2 | M1 agonist conf inactive | M4 ag counter inactive
CC(=O)Nc1nc2n(n1)C(c1ccc(F)cc1)C=C(c1ccccc1)N2 (stereo not drawn)	M1 ag 7.6 | M1 agonist conf 119 | M4 ag counter 93
COc1ccc(OC)c(S(=O)(=O)N2CCC(C(=O)Nc3cccc(C(F)(F)F)c3)CC2)c1	M1 ag 4.4 | M1 agonist conf inactive | M4 ag counter inactive
CCCn1nnnc1SCC(=O)Nc1nnc(CC)s1	M1 ag 2.64 | M1 agonist conf inactive | M4 ag counter inconclusive
C=CCn1c(SCc2ccc(F)cc2)nc2c1c(=O)[nH]c(=O)n2C	none
c1ccc2c(N3CCCCC3)nc(-c3ccncc3)nc2c1	none (no result: M1 antag, M1 ag, D1 allo mod, SF1 activator, RORA act)
COc1ccc(NC(=O)C2CC(=O)NC(Nc3cccc(C)c3)=N2)cc1 (stereo not drawn)	none
CC(C)(C)NC(=O)c1ccc2c(c1)C(=O)N(C1CCCCC1)C2=O	M1 ag 6.11 | M1 agonist conf inconclusive | M4 ag counter inactive
COc1ccc(C2C(C(=O)N3CCCC3)c3cc(OC)c(OC)cc3C(=O)N2C)cc1 (stereo not drawn)	none
COc1ccc(OC)c(NC2c3ccccc3C(=O)N2Cc2ccc3c(c2)OCO3)c1 (stereo not drawn)	none
CCOC(=O)C1=C(O)/C(=C/c2ccc([N+](=O)[O-])cc2)SC1=Nc1cccc2ccccc12	none (no result: M1 antag, M1 ag, D1 allo mod, SF1 activator, RORA act)
N#Cc1ccccc1NC(=O)COC(=O)CSc1nc2ccccc2o1	none
COc1ccc(/C=N/NC(=O)c2ccoc2C)c(OC)c1OC	none (no result: M1 antag, M1 ag, D1 allo mod, SF1 activator, RORA act)
C=C(C)COc1ccc2c(-c3ccccc3)cc(=O)oc2c1	none (no result: M1 antag, M1 ag, D1 allo mod, SF1 activator, RORA act)

Screening data from PubChem.
